ChEMBL document CHEMBL3616442, “Unconventional Knoevenagel-type indoles: Synthesis and cell-based studies for the identification of pro-apoptotic agents” (Eur J Med Chem, 2015)
The source made the active and inactive calls. The rule behind the calls is not given here.

Experiments:
CCRF-CEM [1] = assay: Cytotoxicity against human CCRF-CEM cells after 96 hrs by MTT assay; assay type: functional, cell-based
In short: (§1)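 ATCC cell lines, mycoplasma-free by Hoechst staining. Haematological lines in RPMI-1640, solid-tumour and normal fibroblast lines in their own media, all with 10% FCS and antibiotics, at 37 °C in 5% CO₂. Compounds added as serial dilutions from a 100 mM DMSO stock diluted in medium. Viability by MTT after 96 h at 37 °C. Mean ± SD of three independent determinations.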

WIL2-NS = assay: Cytotoxicity against human WIL2-NS cells after 96 hrs by MTT assay; assay type: functional, cell-based; in short: as §1
CCRF-SB = assay: Cytotoxicity against human CCRF-SB cells after 96 hrs by MTT assay; assay type: functional, cell-based; in short: as §1
MRC5 = assay: Cytotoxicity against human MRC5 cells after 96 hrs by MTT assay; assay type: cell-based; settings: MRC5, 96 h; in short: as §1
[2] = Cytotoxicity against human CRL7065 cells after 96 hrs by MTT assay; assay type: cell-based; settings: CRL-7065, 96 h; in short: as §1
SK-MEL-28 = assay: Cytotoxicity against human SK-MEL-28 cells after 96 hrs by MTT assay; assay type: functional, cell-based; settings: SK-MEL-28, 96 h; in short: as §1
[3] = Cytotoxicity against human SKMES1 cells after 96 hrs by MTT assay; assay type: functional, cell-based; settings: SK-MES-1, 96 h; in short: as §1
DU-145 = assay: Cytotoxicity against human DU145 cells after 96 hrs by MTT assay; assay type: functional, cell-based; settings: DU-145, 96 h; in short: as §1
HepG2 = assay: Cytotoxicity against human HepG2 cells after 96 hrs by MTT assay; assay type: functional, cell-based; settings: HepG2, 96 h; in short: as §1
MCF7 [4] = assay: Cytotoxicity against human MCF7 cells after 96 hrs by MTT assay; assay type: functional, cell-based; settings: MCF7, 96 h; in short: as §1
CCRF-CEM [5] = assay: Growth inhibition of human CCRF-CEM cells after 48 hrs by sulforhodamine B assay; assay type: functional
In short: (§2)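 NCI 60-cell-line screen. Compounds tested at five 10-fold dilutions from 10^-4 to 10^-8 M. Cells exposed for the last 48 h of a 72 h incubation, growth estimated by sulforhodamine B protein assay. GI50 is the concentration giving 50% growth inhibition. Values beyond the tested range are expressed as greater or lesser than the extreme concentration.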

[6] = Growth inhibition of human RPMI8226 cells after 48 hrs by sulforhodamine B assay; assay type: functional; settings: RPMI-8226, 48 h
SR = assay: Growth inhibition of human SR cells after 48 hrs by sulforhodamine B assay; assay type: functional
HOP-62 = assay: Growth inhibition of human HOP62 cells after 48 hrs by sulforhodamine B assay; assay type: functional; settings: HOP-62, 48 h; in short: as §2
NCI-H522 = assay: Growth inhibition of human NCI-H522 cells after 48 hrs by sulforhodamine B assay; assay type: functional; settings: NCI-H522, 48 h; in short: as §2
[7] = Growth inhibition of human COLO205 cells after 48 hrs by sulforhodamine B assay; assay type: functional; settings: COLO 205, 48 h; in short: as §2
SF-268 = assay: Growth inhibition of human SF268 cells after 48 hrs by sulforhodamine B assay; assay type: functional; settings: SF-268, 48 h
[8] = Growth inhibition of human SF295 cells after 48 hrs by sulforhodamine B assay; assay type: functional; settings: SF-295, 48 h
M14 = assay: Growth inhibition of human M14 cells after 48 hrs by sulforhodamine B assay; assay type: functional; settings: M14, 48 h; in short: as §2
MDA-MB-435 = assay: Growth inhibition of human MDA-MB-435 cells after 48 hrs by sulforhodamine B assay; assay type: functional; settings: MDA-MB-435, 48 h; in short: as §2
IGROV-1 = assay: Growth inhibition of human IGROV1 cells after 48 hrs by sulforhodamine B assay; assay type: functional; settings: IGROV-1, 48 h; in short: as §2
SK-OV-3 = assay: Growth inhibition of human SKOV3 cells after 48 hrs by sulforhodamine B assay; assay type: functional; settings: SK-OV-3, 48 h
786-0 = assay: Growth inhibition of human 786-0 cells after 48 hrs by sulforhodamine B assay; assay type: functional; settings: 786-0, 48 h; in short: as §2
CAKI-1 = assay: Growth inhibition of human CAKI-1 cells after 48 hrs by sulforhodamine B assay; assay type: functional; settings: CAKI-1, 48 h; in short: as §2
SN12C = assay: Growth inhibition of human SN12C cells after 48 hrs by sulforhodamine B assay; assay type: functional
PC-3 = assay: Growth inhibition of human PC3 cells after 48 hrs by sulforhodamine B assay; assay type: functional; settings: PC-3, 48 h
MDA-MB-231 = assay: Growth inhibition of human MDA-MB-231 cells after 48 hrs by sulforhodamine B assay; assay type: functional; settings: MDA-MB-231, 48 h; in short: as §2
T47D = assay: Growth inhibition of human T47D cells after 48 hrs by sulforhodamine B assay; assay type: functional
HL-60 [9] = assay: Antiproliferative activity against human HL60 cells after 3 days incubation by alamar blue method; assay type: functional
In short: (§3)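 HL-60 and K562 grown in RPMI 1640, MCF-7 in DMEM, each with 10% FCS, penicillin G and streptomycin. Seeded at 4x10⁴ (HL-60, K562) or 2x10⁴ (MCF-7) cells per well with serial compound dilutions, incubated 3 days at 37 °C. Alamar blue added for 3 h at 37 °C in the dark, fluorescence read at ex 544/em 590 nm. IC50 versus untreated controls by linear regression.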

K562 [10] = assay: Antiproliferative activity against human K562 cells after 3 days incubation by alamar blue method; assay type: functional; in short: as §3
MCF7 [11] = assay: Antiproliferative activity against human MCF7 cells after 3 days incubation by alamar blue method; assay type: functional; in short: as §3
HL-60 [12] = assay: Induction of apoptosis in human HL60 cells by propidium iodide staining based flow cytometric analysis; assay type: functional
In short: (§4)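 After treatment, cells harvested, fixed in ice-cold 70% ethanol at 4 °C, stained 30 min at 37 °C in the dark with 100 µg/mL propidium iodide plus 10 µg/mL RNase A; 10,000 gated cells analysed at 488 nm with debris excluded; apoptosis followed over time; mean ± S.E.M. of three independent experiments run in triplicate.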

K562 [13] = assay: Induction of apoptosis in human K562 cells by propidium iodide staining based flow cytometric analysis; assay type: functional; settings: TDE = time-dependent effect; in short: as §4
MCF7 [14] = assay: Induction of apoptosis in human MCF7 cells by propidium iodide staining based flow cytometric analysis; assay type: functional; settings: TDE = time-dependent effect; in short: as §4
HL-60 [15] = assay: Induction of cell cycle arrest in human HL60 cells assessed as accumulation at G2/M phase after 18 hrs by propidium iodide staining based flow cytometric analysis; assay type: functional
In short: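 Propidium iodide/RNase A flow cytometry of ethanol-fixed cells, 10,000 gated events at 488 nm; G2/M fraction measured after 18 h treatment (HL-60, MCF-7) or 24 h (K562); mean ± S.E.M. of three independent experiments.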

Tubulin (Homo sapiens) = Tubulin (Homo sapiens) (UniProt P68371+Q9H4B7+P0DPH7+P68366+Q13509+Q71U36+P04350+Q3ZCM7+P07437+P68363+Q9BQE3+Q6PEY2+Q13885+Q9BVA1+Q9BUF5); assay: Induction of Tubulin depolymerization in human MCF7 cells by immunofluorescence analysis; assay type: cell-based
In short: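 MCF-7 cells grown and treated on chamber slides, fixed in ice-cold 100% methanol, washed in PBS with 0.1% Triton X-100, blocked 30 min in 5% BSA, then mouse anti-tubulin for 1 h and Alexa 488 secondary for 1 h; DNA counterstained with 0.2 μg/mL propidium iodide for 2 min. Paclitaxel and PBOX-15 served as tubulin controls.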

COc1ccc(-c2[nH]c3ccccc3c2/C=C(\C#N)S(=O)(=O)c2ccccc2)cc1
EC50 (CCRF-CEM [1]): 0.3 µM | EC50 (WIL2-NS): 0.4 µM | EC50 (CCRF-SB): 0.3 µM | EC50 (MRC5): 73 µM | EC50 [2]: > 100 µM | EC50 (SK-MEL-28): > 100 µM | EC50 [3]: 43 µM | EC50 (DU-145): 2 µM | EC50 (HepG2): 11 µM | EC50 (MCF7 [4]): > 100 µM | GI50 (CCRF-CEM [5]): 1.3 µM | GI50 [6]: 2.1 µM | GI50 (SR): 0.35 µM | GI50 (HOP-62): 1 µM | GI50 (NCI-H522): 3 µM | GI50 [7]: 0.254 µM | GI50 (SF-268): 1.1 µM | GI50 [8]: 0.5 µM | GI50 (M14): 0.383 µM | GI50 (MDA-MB-435): 0.203 µM | GI50 (IGROV-1): 19.3 µM | GI50 (SK-OV-3): 0.528 µM | GI50 (786-0): 1.2 µM | GI50 (CAKI-1): 0.997 µM | GI50 (SN12C): 1.5 µM | GI50 (PC-3): 0.557 µM | GI50 (MDA-MB-231): 0.649 µM | GI50 (T47D): 0.533 µM | Activity (HL-60 [9]): Dose-dependent effect | GI50 (HL-60 [9]; HL-60, 72 h): 0.66 µM | Activity (K562 [10]): Dose-dependent effect | GI50 (K562 [10]; K562, 72 h): 5.28 µM | Activity (MCF7 [11]): Dose-dependent effect | GI50 (MCF7 [11]; MCF7, 72 h): 5.6 µM | Activity (HL-60 [12]): 65.5% | Activity (HL-60 [12]; TDE = time-dependent effect): tde | Activity (K562 [13]): tde | Activity (MCF7 [14]): tde | Activity (HL-60 [15]): 47.3% | Activity (Tubulin (Homo sapiens)): Active
